Results collected from several papers.
Protocols differ between the studies behind these lines.
Target: Mitogen-activated protein kinase 7 (MAPK7, Homo sapiens, UniProt Q13164)

SMILES | effect on | action | technique | concentration | endpoint | result
FC(F)(F)Oc1cccc(-c2cnc3ccc(-c4ccncc4)nn23)c1 | enzyme activity | inhibitor | radiometric | 1 µM | activity vs control | 51%
O=C(Nc1cnn(-c2csc(C(=O)NC3COC3)c2)c1)Nc1ccccc1Cl | enzyme activity | inhibitor |  | 5 µM | remaining activity | 119%
CC(C)(C)c1nc2c(s1)c1nc(N)ncc1c1ccc(NS(=O)(=O)c3c(F)cccc3F)c(F)c12 | enzyme activity | inhibitor | radiometric | 1 µM | remaining activity | 80%
Cc1sc(C(=O)NC2COC2)cc1-n1cc(NC(=O)Nc2c(F)cccc2Cl)cn1 | enzyme activity | inhibitor |  | 10 µM | remaining activity | 95.7%
COc1ccc2c(c1)O[C@@H](c1ccc(OC)c(OC)c1)C[C@H]2NC(=O)C1(c2ccc3c(c2)OC(F)(F)O3)CC1 | cell-free assay |  | competition with immobilised ligand | 1 µM | remaining binding | 100%
COc1cc(/C=C/C(=O)CC(=O)/C=C/c2ccc(O)c(OC)c2)ccc1O | enzyme activity | inhibitor |  | 1 µM | activity vs control | 62%
CSc1cccnc1N1CCN(Cc2nc3ccccc3[nH]2)CC1 | cell-free assay |  | competition with immobilised ligand | 1 µM | remaining binding | 100%
c1ccc(CNc2nc(N3CCOc4ccccc43)nc3c2CCCC3)cc1 | target engagement in cells | inhibitor | chemoproteomics | 20 mM | inhibition | -6.4%
Cc1nc(N2CC[C@@H](O)C2)ncc1-c1cc(C(F)(F)F)cc2[nH]ncc12 | binding |  | competition with immobilised ligand | 1 µM | remaining binding | 83%
Cc1ccc(C(=O)Nc2ccc(CN3CCN(C)CC3)c(C(F)(F)F)c2)cc1C#Cc1cnc2cccnn12 | enzyme activity | inhibitor |  | 23.5 nM | remaining activity | 98%
Cn1cc(Cl)c2c(Oc3c(F)cc(Nc4cc(Cl)nc(N)n4)cc3F)ccnc21 | cell-free assay |  | competition with immobilised ligand | 0.1 µM | remaining binding | 100%
COc1cc(Nc2cnc(C#N)c(O[C@H](C)CN(C)C)n2)ncc1-c1cnn(C)c1 | enzyme activity | inhibitor | radiometric | 10 µM | remaining activity | 85%
